Data published in ChEMBL document CHEMBL4811313, “Himalaquinones A-G, Angucyclinone-Derived Metabolites Produced by the Himalayan Isolate Streptomyces sp. PU-MM59” (J Nat Prod, 2021).
Calls of active or inactive are those of the source. The rule behind the calls is not given here.

Tests used:
Staphylococcus aureus = assay: Antibacterial activity against Staphylococcus aureus ATCC 6538 at <= 133 uM incubated for 16 hrs; type: functional, organism-based; settings: dose microM <=133, time 16.0 hrs
Method in brief: (§1)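 Microbial strains from ATCC or NRRL, tested in triplicate with a top concentration of 133 μM. Positive controls were kanamycin and ampicillin (S. aureus, M. luteus, S. enterica, E. coli) and amphotericin B (S. cerevisiae).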

Bacillus spizizenii = assay: Antibacterial activity against Bacillus subtilis ATCC 6633 at <= 133 uM incubated for 16 hrs; type: functional, organism-based; settings: dose microM <=133, time 16.0 hrs; method in brief: as §1
Micrococcus luteus = assay: Antibacterial activity against Micrococcus luteus NRRL B-287 at <= 133 uM incubated for 16 hrs; type: functional, organism-based; settings: dose microM <=133, time 16.0 hrs; method in brief: as §1
PC-3 [1] = assay: Cytotoxicity against human PC3 cells assessed as reduction in cell viability at 80 uM after 72 hrs by resazurin dye based fluorescence analysis; type: functional
Method in brief: (§2)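 A549 (non-small-cell lung) and PC3 (prostate) human cancer cells from ATCC. Viability was read after 72 h, in triplicate. Runs were either a single 80 μM concentration or a dose-response. Actinomycin D served as the positive control.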

Saccharomyces cerevisiae = assay: Antifungal activity against Saccharomyces cerevisiae ATCC 204508 at <= 133 uM after 16 hrs; type: functional, organism-based; settings: dose microM <=133, time 16.0 hrs; method in brief: as §1
Salmonella enterica = assay: Antibacterial activity against Salmonella enterica ATCC 10708 at <= 133 uM incubated for 16 hrs; type: functional, organism-based; settings: dose microM <=133, time 16.0 hrs; method in brief: as §1
Mycolicibacterium aurum = assay: Antibacterial activity against Mycobacterium aurum ATCC 23366 at <= 133 uM incubated for 16 hrs; type: functional, organism-based; settings: dose microM <=133, time 16.0 hrs; method in brief: as §1
Escherichia coli = assay: Antibacterial activity against Escherichia coli NRRL B-3708 at <= 133 uM incubated for 16 hrs; type: functional, organism-based; settings: dose microM <=133, time 16.0 hrs; method in brief: as §1
A549 [2] = assay: Cytotoxicity against human A549 cells assessed as reduction in cell viability at 80 uM after 72 hrs by resazurin dye based fluorescence analysis; type: functional; method in brief: as §2
[3] = Toxicity in axolotl embryo at 10 uM after 7 days by tail regeneration assay; settings: ambystoma mexicanum, 168 h, time 7 day
Method in brief: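 Stage 42 axolotl embryos were hatched manually, anesthetized with benzocaine and given 2 mm tail amputations. They were reared at 18–19 °C in artificial pond water with compound (10 μM; one compound at 1.0 μM) in 0.1% final DMSO. Regeneration was imaged at 0 and 7 days postamputation. DMSO was the negative control and geldanamycin the positive control.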

A549 [4] = assay: Cytotoxicity against human A549 cells assessed as reduction in cell viability after 72 hrs by resazurin dye based fluorescence analysis; type: functional; settings: A549, 72 h; method in brief: as §2
[5] = molecular target: Eukaryotic translation initiation factor 4E-binding protein 1 (Homo sapiens) (UniProt Q13541); assay: Inhibition of 4E-BP1 phosphorylation in human HCT116 cells at 2 uM after 6 hrs by Western blot analysis; type: cell-based; settings: HCT-116
Method in brief: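 HCT116 cells were treated 6 h with 2 μM compound or with DMSO as negative control. Lysate was run on SDS-PAGE, blotted to PVDF and probed for phospho-4E-BP1 (Thr37/46, Ser65, Thr70), with chemiluminescent detection.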

PC-3 [6] = assay: Cytotoxicity against human PC3 cells assessed as reduction in cell viability after 72 hrs by resazurin dye based fluorescence analysis; type: functional; settings: PC-3, 72 h; method in brief: as §2
[7] = Toxicity in axolotl embryo at 1 uM after 7 days by tail regeneration assay; settings: ambystoma mexicanum, 168 h, time 7 day
Method in brief: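 Stage 42 embryos manually hatched, anaesthetised with benzocaine, given 2 mm tail amputations, then reared with or without test agent in artificial pond water at 18–19 °C for 7 days postamputation. Imaged at 0 and 7 DPA. Agents dissolved in DMSO, 0.1% final DMSO. Vehicle served as negative control, geldanamycin as positive control.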

Chain of Eukaryotic translation initiation factor 4E-binding protein 1 (Homo sapiens) (Q13541 whole entry): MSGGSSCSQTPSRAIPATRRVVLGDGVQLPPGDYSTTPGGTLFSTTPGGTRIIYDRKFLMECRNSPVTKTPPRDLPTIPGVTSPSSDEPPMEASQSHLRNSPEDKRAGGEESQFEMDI

Row | Structure (SMILES) | Activity (Staphylococcus aureus) | Activity (Bacillus spizizenii) | Activity (Micrococcus luteus) | Activity (Saccharomyces cerevisiae) | Activity (Salmonella enterica) | Activity (Mycolicibacterium aurum) | Activity (Escherichia coli) | Activity [3] | IC50 (A549 [4]) | inhibition [5] | IC50 (PC-3 [6]) | also measured
1 | COC(=O)C/C(C)=C\c1c(O)cc2c(c1O)C(=O)c1cccc(O)c1C2=O | inactive | inactive | inactive | inactive | inactive | inactive | inactive |  |  |  |  | Activity (PC-3 [1]): inactive; Activity (A549 [2]): inactive
2 | C[C@@H]1O[C@@H](O[C@H]2CC[C@H](O[C@@]3(C)CC(=O)[C@]4(O)C5=C(C=C[C@]4(O)C3)C(=O)c3c(ccc([C@H]4C[C@H]6O[C@H]7CC(=O)[C@H](C)O[C@H]7O[C@H]6[C@@H](C)O4)c3O)C5=O)O[C@H]2C)C(N)=CC1=O |  |  |  |  |  |  |  | Non-Toxic |  |  |  | 
3 | C[C@@H]1O[C@H]2O[C@H]3[C@@H](C)O[C@@H](c4ccc5c(c4O)C(=O)C4=C(C5=O)[C@@]5(O)C(=O)C[C@](C)(O)C[C@@]5(O)C=C4)C[C@H]3O[C@H]2CC1=O |  |  |  |  |  |  |  | Non-Toxic |  |  |  | 
4 | C[C@@H]1O[C@@H](O[C@H]2CC[C@H](O[C@@]3(C)CC(=O)[C@]4(O)C5=C(C=C[C@]4(O)C3)C(=O)c3c(ccc([C@H]4C[C@@H](O)[C@H](O[C@H]6CC[C@H](O)[C@H](C)O6)[C@@H](C)O4)c3O)C5=O)O[C@H]2C)C=CC1=O [SAQUAYAMYCIN K] |  |  |  |  |  |  |  |  | < 500 nM | Active | < 500 nM | 
5 | C[C@@H]1O[C@@H](O[C@H]2CC[C@H](O[C@@]3(C)CC(=O)[C@]4(O)C5=C(C=C[C@]4(O)C3)C(=O)c3c(ccc([C@H]4C[C@@H](O)[C@H](O)[C@@H](C)O4)c3O)C5=O)O[C@H]2C)C=CC1=O [SAQUAYAMYCIN G] |  |  |  |  |  |  |  | Non-Toxic |  |  |  | 
6 | CC(=O)OC(=O)C(O)/C(C)=C\c1c(O)cc2c(c1O)C(=O)c1cccc(O)c1C2=O (stereo unspecified) | inactive | inactive | inactive | inactive | inactive | inactive | inactive |  |  |  |  | Activity (PC-3 [1]): inactive; Activity (A549 [2]): inactive
7 | COc1cccc2c1C(=O)C1=C(C2=O)c2c(O)cc(C)cc2[C@@H](O)[C@H]1O | inactive | inactive | inactive | inactive | inactive | inactive | inactive | Non-Toxic | 1880 nM | inactive | 320 nM | 
8 | COc1cccc2c1C(=O)c1ccc(/C=C(\C)CC(=O)O)c(O)c1C2=O | inactive | inactive | inactive | inactive | inactive | inactive | inactive |  |  |  |  | Activity (PC-3 [1]): inactive; Activity (A549 [2]): inactive
9 | C[C@@H]1O[C@@H](O[C@H]2[C@H](O)C[C@H](c3ccc4c(c3O)C(=O)C3=C(C4=O)[C@@]4(O)C(=O)C[C@](C)(O[C@H]5CC[C@H](O[C@H]6C=CC(=O)[C@H](C)O6)[C@H](C)O5)C[C@@]4(O)C=C3)O[C@@H]2C)C=CC1=O [SAQUAYAMYCINS A] |  |  |  |  |  |  |  |  | < 500 nM | Active | < 500 nM | Activity [7]: Toxic
10 | C[C@@H]1O[C@@H](O[C@@H]2C[C@H](c3ccc4c(c3O)C(=O)C3=C(C4=O)[C@@]4(O[C@H]5CC[C@H](O)[C@H](C)O5)C(=O)C[C@](C)(O)C[C@@]4(O)C=C3)O[C@H](C)[C@H]2O)CC[C@@H]1O[C@H]1C[C@@H](O)[C@H](O)[C@@H](C)O1 |  |  |  |  |  |  |  | Non-Toxic |  |  |  | 
11 | C[C@@H]1O[C@@H](O[C@H]2CC[C@H](O[C@@]3(C)CC(=O)[C@]4(O)C5=C(C=C[C@]4(O)C3)C(=O)c3c(ccc([C@H]4C[C@@H](O)[C@H](O[C@@H]6O[C@@H](C)C(=O)C=C6N)[C@@H](C)O4)c3O)C5=O)O[C@H]2C)C=CC1=O [SAQUAYAMYCIN I] |  |  |  |  |  |  |  | Non-Toxic |  |  |  | 
12 | Cc1cc(O)c2c3c(ccc2c1)C(=O)c1c(O[C@H]2C[C@@H](O)[C@H](O[C@H]4C[C@@H](O[C@H]5CC[C@H](O[C@H]6C[C@@H](O)[C@H](O[C@H]7C[C@@H](O)[C@H](O)[C@@H](C)O7)[C@@H](C)O6)[C@H](C)O5)[C@H](O)[C@@H](C)O4)[C@@H](C)O2)cccc1C3=O [LANDOMYCIN M] |  |  |  |  |  |  |  | Toxic |  |  |  | 
13 | Cc1cc(O)c2c3c(ccc2c1)C(=O)c1c(O[C@H]2C[C@@H](O)[C@H](O[C@H]4C[C@@H](O[C@H]5CC[C@H](O[C@H]6CC[C@H](O[C@H]7C[C@@H](O[C@H]8CC[C@H](O)[C@H](C)O8)[C@H](O)[C@@H](C)O7)[C@@H](C)O6)[C@H](C)O5)[C@H](O)[C@@H](C)O4)[C@@H](C)O2)cccc1C3=O |  |  |  |  |  |  |  |  | < 500 nM | Active | < 500 nM | 
14 | C/C(=C/c1c(O)cc2c(c1O)C(=O)c1cccc(O)c1C2=O)CC(=O)O | inactive | inactive | inactive | inactive | inactive | inactive | inactive |  |  |  |  | Activity (PC-3 [1]): inactive; Activity (A549 [2]): inactive
15 | C[C@@H]1O[C@@H](O[C@H]2CC[C@H](O[C@@]3(C)CC(=O)[C@]4(O)C5=C(C=C[C@]4(O)C3)C(=O)c3c(ccc([C@H]4C[C@H]6O[C@H]7CC(=O)[C@H](C)O[C@H]7O[C@H]6[C@@H](C)O4)c3O)C5=O)O[C@H]2C)C=CC1=O |  |  |  |  |  |  |  |  | < 500 nM | Active | < 500 nM | 
16 | C[C@@H]1O[C@H]2O[C@H]3[C@@H](C)O[C@@H](c4ccc5c(c4O)C(=O)C4=C(C5=O)[C@@]5(O)C(=O)C[C@](C)(O[C@H]6CC[C@H](O[C@H]7CC[C@H](O)[C@H](C)O7)[C@H](C)O6)C[C@@]5(O)C=C4)C[C@H]3O[C@H]2CC1=O |  |  |  |  |  |  |  | Non-Toxic | < 500 nM | Active | < 500 nM | 
17 | Cc1cc(O)c2c3c(ccc2c1)C(=O)c1c(O[C@H]2C[C@@H](O)[C@H](O[C@H]4C[C@@H](O)[C@H](O)[C@@H](C)O4)[C@@H](C)O2)cccc1C3=O [LANDOMYCIN O] |  |  |  |  |  |  |  | Toxic |  |  |  | 
18 | Cc1cc(O)c2c(c1)C[C@@H](O)C1=C2C(=O)c2c(O)ccc(O[C@H]3C[C@@H](O)[C@H](O[C@H]4C[C@@H](O[C@H]5CC[C@H](O[C@H]6C[C@@H](O)[C@H](O[C@H]7C[C@@H](O[C@H]8CC[C@H](O)[C@H](C)O8)[C@H](O)[C@@H](C)O7)[C@@H](C)O6)[C@H](C)O5)[C@H](O)[C@@H](C)O4)[C@@H](C)O3)c2C1=O [LANDOMYCIN A] |  |  |  |  |  |  |  |  | < 500 nM | Active | < 500 nM | 
19 | Cc1cc(O)c2c(c1)C[C@@H](O)C1=C2C(=O)c2cccc(O[C@H]3C[C@@H](O)[C@H](O[C@H]4C[C@@H](O[C@H]5CC[C@H](O[C@H]6CC[C@H](O[C@H]7C[C@@H](O[C@H]8CC[C@H](O)[C@H](C)O8)[C@H](O)[C@@H](C)O7)[C@@H](C)O6)[C@H](C)O5)[C@H](O)[C@@H](C)O4)[C@@H](C)O3)c2C1=O |  |  |  |  |  |  |  |  | < 500 nM | Active | < 500 nM | 
20 | COc1cccc2c1C(=O)c1ccc(/C=C(/C)CC(=O)O)c(O)c1C2=O | inactive | inactive | inactive | inactive | inactive | inactive | inactive |  |  |  |  | Activity (PC-3 [1]): inactive; Activity (A549 [2]): inactive
21 | COc1cccc2c1C(=O)c1cc(O)c(/C=C(/C)CC(=O)O)c(O)c1C2=O | inactive | inactive | inactive | inactive | inactive | inactive | inactive |  |  |  |  | Activity (PC-3 [1]): inactive; Activity (A549 [2]): inactive
22 | Cc1cc(O)c2c(c1)C[C@@H](O)C1=C2C(=O)c2cccc(O[C@H]3C[C@@H](O)[C@H](O[C@H]4C[C@@H](O[C@H]5CC[C@H](O[C@H]6C[C@@H](O)[C@H](O[C@H]7C[C@@H](O)[C@H](O)[C@@H](C)O7)[C@@H](C)O6)[C@H](C)O5)[C@H](O)[C@@H](C)O4)[C@@H](C)O3)c2C1=O [LANDOMYCIN V] |  |  |  |  |  |  |  | Toxic |  |  |  | 
